From ChEMBL document CHEMBL4177595, “Design and synthesis of a novel series of orally active, selective somatostatin receptor 2 agonists for the treatment of type 2 diabetes” (Bioorg Med Chem, 2017)

Legend:
[1] = Lipophilicity, log D of the compound; format: physicochemical; details: octanol/water
[2] = target: Somatostatin receptor type 2 (Homo sapiens, UniProt P30874); assay: Displacement of [125I]somatostatin-14 (Tyr11) from human SSTR2 expressed in CHO dhfr cell membranes after 60 mins by TopCount scintillation counting method
In short: (§1)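 Membrane fractions were prepared from CHO dhfr- cells stably transfected with each human SSTR subtype, with a high-expressing single colony selected for each. Membranes in 25 mM Tris-HCl pH 7.4 with 0.1% BSA, EDTA and protease inhibitors were incubated with 50 pM [125I]SST-14 (Tyr11) and a range of compound concentrations for 60 min at room temperature. Excess SST-14 defined nonspecific binding. Samples were filtered on PEI-soaked GF/B filters before counting. IC50 came from pseudo-Hill fitting.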

[3] = target: Somatostatin receptor type 5 (Homo sapiens, UniProt P35346); assay: Displacement of [125I]somatostatin-14 (Tyr11) from human SSTR5 expressed in CHO dhfr cell membranes after 60 mins by TopCount scintillation counting method; in short: as §1
HepG2 = assay: Induction of phospholipidosis in human HepG2 cells up to 50 uM after 24 hrs by NBD-PE fluorophore-based assay relative to amiodarone; format: cell-based; details: hepg2, 24 h
[4] = Volume of distribution at steady state in Sprague-Dawley rat at 0.3 mg/kg, iv after 1 hr; format: ADME, organism-based; details: in vivo, read-out: Vdss
Rattus norvegicus [5] = species on record: Rattus norvegicus; assay: Inhibition of hypoglycemia-induced glucagon secretion in Sprague-Dawley rat pretreated for 1 hr followed by insulin addition measured after 30 mins post insulin secretion by radioimmunoassay; format: functional
In short: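 SD rats were given compound orally, then insulin 2 IU/kg s.c. 1 h after dosing. Tail-vein blood was drawn 30 min after insulin, and plasma glucagon was measured by radioimmunoassay. Values are means ± SD (n = 6), compared with vehicle by one-tailed Williams' test. ED50 was derived from the dose-response.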

[6] = target: Somatostatin receptor type 1 (Homo sapiens, UniProt P30872); assay: Displacement of [125I]somatostatin-14 (Tyr11) from human SSTR1 expressed in CHO dhfr cell membranes after 60 mins by TopCount scintillation counting method; in short: as §1
[7] = MRT in Sprague-Dawley rat at 1 mg/kg, po; format: ADME, organism-based; details: in vivo
[8] = target: Somatostatin receptor type 3 (Homo sapiens, UniProt P32745); assay: Displacement of [125I]somatostatin-14 (Tyr11) from human SSTR3 expressed in CHO dhfr cell membranes after 60 mins by TopCount scintillation counting method; in short: as §1
[9] = target: Somatostatin receptor type 4 (Homo sapiens, UniProt P31391); assay: Displacement of [125I]somatostatin-14 (Tyr11) from human SSTR4 expressed in CHO dhfr cell membranes after 60 mins by TopCount scintillation counting method; in short: as §1
[10] = AUC in Sprague-Dawley rat at 1 mg/kg, po after 1 hr; format: ADME, organism-based; parameters: time < 1 hr, dose 1 mg/kg, route oral; details: in vivo
[11] = Plasma concentration in Sprague-Dawley rat at 0.3 mg/kg, iv after 5 mins; format: ADME, organism-based
[12] = Total clearance in Sprague-Dawley rat at 0.3 mg/kg, iv after 1 hr; format: ADME, organism-based; details: in vivo
Rattus norvegicus [13] = species on record: Rattus norvegicus; assay: Antidiabetic activity in Wistar rat type 2 diabetic model assessed as inhibition of glucose excursion up to 60 mins by meal tolerance test; format: functional; details: 1 h, read-out: MED
In short: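 Female Wistar fatty rats were fasted overnight and then dosed orally with vehicle or compound, followed by a liquid meal challenge (20 kcal/kg). Plasma glucose was followed over time. The read-out was AUC of delta plasma glucose, and a minimum effective dose was determined.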

[14] = Cmax in Sprague-Dawley rat at 1 mg/kg, po after 1 hr; format: ADME, organism-based; parameters: dose 1 mg/kg, route oral; details: in vivo
[15] = AUC in Sprague-Dawley rat at 0.3 mg/kg, iv after 1 hr; format: ADME, organism-based; parameters: time < 1 hr, dose 0.3 mg/kg, route intravenous; details: in vivo
[16] = Tmax in Sprague-Dawley rat at 1 mg/kg, po after 1 hr; format: ADME, organism-based; details: in vivo
[17] = MRT in Sprague-Dawley rat at 0.3 mg/kg, iv; format: ADME, organism-based; details: in vivo
[18] = Oral bioavailability in Sprague-Dawley rat at 1 mg/kg after 1 hr; format: ADME, organism-based; details: in vivo

Chain of Somatostatin receptor type 2 (P30874 whole entry): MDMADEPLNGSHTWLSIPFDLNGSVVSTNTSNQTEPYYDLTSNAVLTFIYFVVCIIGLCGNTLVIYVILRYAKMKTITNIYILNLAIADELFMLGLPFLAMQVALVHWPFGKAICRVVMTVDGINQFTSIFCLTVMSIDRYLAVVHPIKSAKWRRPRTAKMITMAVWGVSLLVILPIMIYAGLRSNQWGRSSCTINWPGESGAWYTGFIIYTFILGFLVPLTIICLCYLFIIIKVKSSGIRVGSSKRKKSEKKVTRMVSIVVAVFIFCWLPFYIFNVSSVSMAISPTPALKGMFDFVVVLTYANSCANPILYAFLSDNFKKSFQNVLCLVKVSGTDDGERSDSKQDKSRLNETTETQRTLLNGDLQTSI
Chain of Somatostatin receptor type 5 (P35346 whole entry): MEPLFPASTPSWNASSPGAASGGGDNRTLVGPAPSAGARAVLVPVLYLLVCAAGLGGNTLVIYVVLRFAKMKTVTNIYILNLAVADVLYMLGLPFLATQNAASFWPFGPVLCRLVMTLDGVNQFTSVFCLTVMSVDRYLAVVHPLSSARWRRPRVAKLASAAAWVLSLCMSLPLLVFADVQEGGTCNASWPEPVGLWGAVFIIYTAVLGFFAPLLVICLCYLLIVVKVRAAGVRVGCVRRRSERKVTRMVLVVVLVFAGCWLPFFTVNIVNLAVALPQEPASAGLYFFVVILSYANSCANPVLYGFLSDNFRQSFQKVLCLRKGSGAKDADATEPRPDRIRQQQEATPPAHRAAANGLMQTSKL
Chain of Somatostatin receptor type 3 (P32745 whole entry): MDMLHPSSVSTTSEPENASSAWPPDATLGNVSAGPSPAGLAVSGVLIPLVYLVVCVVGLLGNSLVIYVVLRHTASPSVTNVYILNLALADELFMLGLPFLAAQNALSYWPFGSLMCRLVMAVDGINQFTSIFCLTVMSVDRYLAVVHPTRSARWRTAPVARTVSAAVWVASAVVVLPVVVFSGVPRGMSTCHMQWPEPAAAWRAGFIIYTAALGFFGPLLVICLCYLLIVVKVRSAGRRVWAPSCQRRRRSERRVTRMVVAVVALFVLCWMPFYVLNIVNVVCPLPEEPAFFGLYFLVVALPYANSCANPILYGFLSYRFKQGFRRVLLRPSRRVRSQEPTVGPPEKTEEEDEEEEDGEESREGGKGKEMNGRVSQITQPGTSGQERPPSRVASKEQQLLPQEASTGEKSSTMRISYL
Chain of Somatostatin receptor type 1 (P30872 whole entry): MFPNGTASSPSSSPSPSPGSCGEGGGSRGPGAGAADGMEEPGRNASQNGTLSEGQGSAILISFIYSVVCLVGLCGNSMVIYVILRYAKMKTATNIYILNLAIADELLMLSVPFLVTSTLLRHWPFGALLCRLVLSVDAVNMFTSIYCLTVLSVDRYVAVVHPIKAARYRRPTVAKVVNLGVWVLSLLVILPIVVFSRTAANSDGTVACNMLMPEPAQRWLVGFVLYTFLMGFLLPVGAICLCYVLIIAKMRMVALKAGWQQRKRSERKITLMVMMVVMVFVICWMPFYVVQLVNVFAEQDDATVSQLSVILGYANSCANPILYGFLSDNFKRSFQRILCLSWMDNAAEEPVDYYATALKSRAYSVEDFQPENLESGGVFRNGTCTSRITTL
Chain of Somatostatin receptor type 4 (P31391 whole entry): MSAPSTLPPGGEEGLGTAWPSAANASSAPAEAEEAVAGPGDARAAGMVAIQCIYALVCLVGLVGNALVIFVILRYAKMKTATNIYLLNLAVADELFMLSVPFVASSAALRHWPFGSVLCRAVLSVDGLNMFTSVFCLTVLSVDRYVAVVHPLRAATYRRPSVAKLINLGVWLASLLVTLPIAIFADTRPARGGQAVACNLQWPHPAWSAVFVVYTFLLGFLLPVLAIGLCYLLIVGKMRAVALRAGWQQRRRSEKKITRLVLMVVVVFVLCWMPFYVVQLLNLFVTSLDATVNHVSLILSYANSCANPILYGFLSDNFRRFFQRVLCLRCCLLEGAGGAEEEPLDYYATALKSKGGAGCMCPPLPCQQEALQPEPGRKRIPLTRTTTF

Row | SMILES | logD [1] | IC50 [2] | Activity (HepG2) | other results
1 | CCOc1ccc(CN(C)C)cc1NC(=O)[C@H](NC(=O)N1CCC(c2ccccc2)CC1)[C@@H](C)c1c[nH]c2ccccc12 | 3 | 0.2 nM | 111% | IC50 [3]: > 100 nM
2 | CCOc1ccc(CN(C)C)cc1NC(=O)[C@H](NC(=O)N1CCN(c2ccc(F)cc2C)C(=O)C1)[C@@H](C)c1c[nH]c2ccccc12 | 1.86 | 0.2 nM | 47% | 
3 | CC(=O)c1ccc(CN(C)C)cc1NC(=O)[C@H](NC(=O)N1CCC(C(=O)c2cccs2)CC1)[C@@H](C)c1c[nH]c2ccccc12 | 1.84 | 0.68 nM | 91% | 
4 | C[C@@H](c1c[nH]c2ccccc12)[C@@H](NC(=O)N1CCN(C(=O)C(C)(C)C)CC1)C(=O)Nc1cc(CN(C)C)ccc1OC(F)(F)F | 2.18 | 2.8 nM | 48% | 
5 | CCOc1ccc(CN(C)C)cc1NC(=O)[C@H](NC(=O)N1CCN(c2ccc(F)cc2)CC1)[C@@H](C)c1c[nH]c2ccccc12 | 2.22 | 0.2 nM | 99% | 
6 | CC(=O)c1ccc(CN(C)C)cc1NC(=O)[C@H](NC(=O)N1CCN(C(=O)C2CCC2)CC1)[C@@H](C)c1c[nH]c2ccccc12 | 1.04 | 1.8 nM | 46% | 
7 | CC(=O)c1ccc(CN(C)C)cc1NC(=O)[C@H](NC(=O)N1CCN(c2ccc(F)cc2C)C(=O)C1)[C@@H](C)c1c[nH]c2ccccc12 | 1.81 | 0.24 nM | 30% | 
8 | CC(=O)c1ccc(CN(C)C)cc1NC(=O)[C@H](NC(=O)N1CCN(C(=O)C(C)(C)C)CC1)[C@@H](C)c1c[nH]c2ccccc12 | 0.68 | 0.98 nM | 36% | 
9 | CCCCc1oc2ccccc2c1C(=O)c1cc(I)c(OCCN(CC)CC)c(I)c1 [AMIODARONE] |  |  | 100% | 
10 | CCOc1ccc(CN(C)C)cc1NC(=O)[C@H](NC(=O)N1CCN(C(=O)C(C)(C)C)CC1)[C@@H](C)c1c[nH]c2ccccc12 | 1.09 | 2.3 nM | 38% | 
11 | C[C@@H](c1c[nH]c2ccccc12)[C@@H](NC(=O)N1CCN(c2ccc(F)cc2)C(=O)C1)C(=O)Nc1cc(CN(C)C)ccc1OC(F)(F)F | 2.73 | 0.53 nM | 50% | 
12 | CCOc1ccc(CN(C)C)cc1NC(=O)[C@H](NC(=O)N1CCN(C(=O)C2CCC2)CC1)[C@@H](C)c1c[nH]c2ccccc12 | 0.73 | 2.1 nM | 32% | 
13 | CCOc1ccc(CN(C)C)cc1NC(=O)[C@H](NC(=O)N1CCN(c2ccc(F)cc2)C(=O)C1)[C@@H](C)c1c[nH]c2ccccc12 | 1.65 | 0.2 nM | 36% | 
14 | CCOc1ccc(CN(C)C)cc1NC(=O)[C@H](NC(=O)N1CCC(C(=O)c2ccco2)CC1)[C@@H](C)c1c[nH]c2ccccc12 | 1.14 | 2.3 nM | 54% | 
15 | CCOc1ccc(CN(C)C)cc1NC(=O)[C@H](NC(=O)N1CCC(C(=O)c2cccs2)CC1)[C@@H](C)c1c[nH]c2ccccc12 | 1.89 | 0.58 nM | 98% | 
16 | CC(=O)c1ccc(CN(C)C)cc1NC(=O)[C@H](NC(=O)N1CCN(c2ccc(F)cc2)C(=O)C1)[C@@H](C)c1c[nH]c2ccccc12 | 1.59 | 0.31 nM | 37% | 
17 | CCOc1ccc(CN(C)C)cc1NC(=O)[C@H](NC(=O)N1CCC(C(=O)C2CCC2)CC1)[C@@H](C)c1c[nH]c2ccccc12 | 1.55 | 0.6 nM | 75% | 
18 | CCOc1ccc(CN(C)C)cc1NC(=O)[C@H](NC(=O)N1CCC(C(=O)c2nccs2)CC1)[C@@H](C)c1c[nH]c2ccccc12 | 1.35 | 2 nM | 74% | 
19 | CCOc1ccc(CN(C)C)cc1NC(=O)[C@H](NC(=O)N1CCC(C(=O)CC(C)C)CC1)[C@@H](C)c1c[nH]c2ccccc12 | 2.01 | 0.89 nM | 76% | 
20 | CC(=O)c1ccc(CN(C)C)cc1NC(=O)[C@H](NC(=O)N1CCC(C(=O)C2CCC2)CC1)[C@@H](C)c1c[nH]c2ccccc12 | 1.5 | 0.69 nM | 84% | 
21 | CCOc1ccc(CN(C)C)cc1NC(=O)[C@H](NC(=O)N1CCC(C(=O)C(C)C)CC1)[C@@H](C)c1c[nH]c2ccccc12 | 1.5 | 1.1 nM | 63% | 
22 | CC(=O)c1ccc(CN(C)C)cc1NC(=O)[C@H](NC(=O)N1CCC(C(=O)C(C)C)CC1)[C@@H](C)c1c[nH]c2ccccc12 | 1.44 | 2 nM | 58% | 
23 | Cc1cc(F)ccc1N1CCN(C(=O)N[C@@H](C(=O)Nc2cc(CN(C)C)ccc2OC(F)(F)F)[C@@H](C)c2c[nH]c3ccccc23)CC1=O | 2.95 | 0.17 to 0.27 nM | 58% | Vd [4]: 6.63 L/kg; ED50 (Rattus norvegicus [5]): 1.1 mg/kg; IC50 [6]: 5100 nM; MRT [7]: 5.69 h; IC50 [8]: 360 nM; IC50 [9]: 100 nM; AUC at 1 h [10]: 22.9 ng·h/mL; concentration at 5 min [11]: 194 ng/mL; clearance [12]: 43.5 mL/min/kg; minimal effective dose (Rattus norvegicus [13]): 3 mg/kg; Cmax [14]: 10.3 ng/mL; AUC at 1 h [15]: 119 ng·h/mL; Tmax [16]: 0.83 h; MRT [17]: 2.57 h; IC50 [3]: 1700 nM; bioavailability [18]: 5.8%
24 | CCOc1ccc(CN(C)C)cc1NC(=O)[C@H](NC(=O)N1CCC(C(=O)c2ccccn2)CC1)[C@@H](C)c1c[nH]c2ccccc12 | 1.57 | 2.6 nM | 81% | 
